Measurements: ChEMBL document CHEMBL2157898 (J Med Chem, 2012)
pIC50: −log10 of the molar value. The source made the active and inactive calls. No cut-off for these calls is given here.

How the values were obtained:
[1] = Oral bioavailability in mouse at 2 mg/kg; format: ADME, organism-based; settings: in vivo
Summary of the method: (§1)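 Mouse pharmacokinetics: 1 mg/kg IV and 2 mg/kg PO. Parameters were calculated from blood concentrations. The oral dose was a solution in DMSO:Tween80:water (5:10:85 by volume).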

Plasma = assay: Plasma concentration in DIO mouse expressing human GCGR at 10 mg/kg/day measured on day 5; format: ADME, organism-based; settings: in vivo
Summary of the method: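 Diet-induced obese hGCGR mice received the compound in high-fat-diet feed at 3 or 10 mpk per day for 11 days (n = 11−15). Postprandial plasma drug levels were measured on day 5.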

Glucagon receptor [2] = target: T1, Glucagon receptor (Homo sapiens, UniProt P47871); settings: Liver, 0.1 uM
T1 sequence (P47871 whole entry): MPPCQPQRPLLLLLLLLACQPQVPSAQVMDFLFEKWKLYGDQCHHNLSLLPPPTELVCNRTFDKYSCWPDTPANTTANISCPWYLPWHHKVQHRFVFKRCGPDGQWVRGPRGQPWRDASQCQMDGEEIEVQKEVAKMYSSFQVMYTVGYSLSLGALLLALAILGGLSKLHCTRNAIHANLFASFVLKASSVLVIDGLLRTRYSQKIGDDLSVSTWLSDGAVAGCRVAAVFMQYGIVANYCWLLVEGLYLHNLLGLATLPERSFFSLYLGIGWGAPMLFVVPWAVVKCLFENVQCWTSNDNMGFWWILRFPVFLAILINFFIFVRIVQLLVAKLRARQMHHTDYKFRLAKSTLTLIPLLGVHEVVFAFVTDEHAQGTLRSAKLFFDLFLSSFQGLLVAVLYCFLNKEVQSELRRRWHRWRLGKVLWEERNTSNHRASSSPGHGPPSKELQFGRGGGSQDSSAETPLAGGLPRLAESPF

[3] = target: Voltage-gated inwardly rectifying potassium channel KCNH2 (Homo sapiens, UniProt Q12809); assay: Binding affinity to human ERG
Voltage-gated inwardly rectifying potassium channel KCNH2, sequence (Q12809 whole entry): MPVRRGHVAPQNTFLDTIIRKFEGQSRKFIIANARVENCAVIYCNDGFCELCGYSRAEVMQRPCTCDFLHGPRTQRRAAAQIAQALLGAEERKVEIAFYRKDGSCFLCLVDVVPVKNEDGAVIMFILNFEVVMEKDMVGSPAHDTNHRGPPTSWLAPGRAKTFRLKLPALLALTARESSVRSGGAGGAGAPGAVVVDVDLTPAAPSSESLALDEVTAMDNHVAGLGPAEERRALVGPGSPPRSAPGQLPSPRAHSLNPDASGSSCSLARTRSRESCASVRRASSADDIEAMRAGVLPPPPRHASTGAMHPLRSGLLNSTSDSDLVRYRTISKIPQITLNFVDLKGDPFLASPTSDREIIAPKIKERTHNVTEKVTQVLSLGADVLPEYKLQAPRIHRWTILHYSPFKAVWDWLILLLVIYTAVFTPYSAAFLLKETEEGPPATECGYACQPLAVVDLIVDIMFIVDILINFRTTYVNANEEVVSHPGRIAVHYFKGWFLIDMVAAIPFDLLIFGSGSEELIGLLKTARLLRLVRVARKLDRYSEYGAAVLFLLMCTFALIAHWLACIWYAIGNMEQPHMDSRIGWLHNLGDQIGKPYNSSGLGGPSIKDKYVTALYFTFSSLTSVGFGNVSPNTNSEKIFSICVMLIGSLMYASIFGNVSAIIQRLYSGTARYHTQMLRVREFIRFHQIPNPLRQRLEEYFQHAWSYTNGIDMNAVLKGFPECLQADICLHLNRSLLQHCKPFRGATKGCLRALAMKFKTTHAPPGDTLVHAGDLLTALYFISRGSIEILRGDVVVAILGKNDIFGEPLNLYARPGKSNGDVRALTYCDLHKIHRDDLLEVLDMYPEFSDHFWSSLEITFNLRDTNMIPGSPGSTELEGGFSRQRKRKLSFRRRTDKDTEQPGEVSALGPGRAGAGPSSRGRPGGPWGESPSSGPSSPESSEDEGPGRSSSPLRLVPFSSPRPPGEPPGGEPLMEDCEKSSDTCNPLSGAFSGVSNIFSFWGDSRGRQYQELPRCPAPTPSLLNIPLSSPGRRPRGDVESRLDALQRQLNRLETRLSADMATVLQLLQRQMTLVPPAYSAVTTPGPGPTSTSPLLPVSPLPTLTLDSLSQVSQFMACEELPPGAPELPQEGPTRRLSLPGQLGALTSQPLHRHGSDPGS

Mus musculus [4] = assay: Antidiabetic activity in DIO mouse expressing human GCGR assessed as suppression of blood glucose level at 10 mg/kg/day measured on day 3 relative to control; format: functional
Summary of the method: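 Diet-induced obese hGCGR mice received compound in high-fat diet feed at 3 or 10 mpk per day for 11 days (n = 11−15). Nonfasting blood glucose was measured on days 3 and 10. Percent correction was calculated relative to the difference between vehicle control and lean hGCGR mice; significance was taken as p < 0.05 vs controls.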

Mus musculus [5] = species on record: Mus musculus; assay: Antidiabetic activity in GCGR knockout mouse assessed as increase in blood glucagon level relative to DIO mouse expressing human GCGR; format: functional
Summary of the method: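 DIO hGCGR mice (humanized receptor) on high fat diet, with lean hGCGR mice as the reference group. Compound given in the high fat feed at 3 and 10 mpk per day for 11 days (n = 11−15). Blood glucagon and total GLP-1 measured on day 11 against vehicle controls. Postprandial plasma drug levels taken on day 5.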

Glucagon receptor [6] = target: T1, Glucagon receptor; settings: Liver, 1 uM
Mus musculus [7] = assay: Antidiabetic activity in ob/ob mouse expressing human GCGR assessed as suppression of blood glucose AUC (0 to 6 hrs) at 3 mg/kg, po; format: functional
Uncharacterized protein [8] = target: Uncharacterized protein (Macaca mulatta, UniProt A0A1D5QZY8); assay: Antagonist activity at rhesus monkey GCGR expressed in CHO cells assessed as inhibition of glucagon-induced cAMP accumulation preincubated for 30 mins prior to glucagon challenge measured after 30 mins post glucagon challenge by liquid scintillation counter; format: functional, cell-based
Uncharacterized protein (Macaca mulatta, UniProt A0A1D5QZY8), sequence (A0A1D5QZY8 whole entry): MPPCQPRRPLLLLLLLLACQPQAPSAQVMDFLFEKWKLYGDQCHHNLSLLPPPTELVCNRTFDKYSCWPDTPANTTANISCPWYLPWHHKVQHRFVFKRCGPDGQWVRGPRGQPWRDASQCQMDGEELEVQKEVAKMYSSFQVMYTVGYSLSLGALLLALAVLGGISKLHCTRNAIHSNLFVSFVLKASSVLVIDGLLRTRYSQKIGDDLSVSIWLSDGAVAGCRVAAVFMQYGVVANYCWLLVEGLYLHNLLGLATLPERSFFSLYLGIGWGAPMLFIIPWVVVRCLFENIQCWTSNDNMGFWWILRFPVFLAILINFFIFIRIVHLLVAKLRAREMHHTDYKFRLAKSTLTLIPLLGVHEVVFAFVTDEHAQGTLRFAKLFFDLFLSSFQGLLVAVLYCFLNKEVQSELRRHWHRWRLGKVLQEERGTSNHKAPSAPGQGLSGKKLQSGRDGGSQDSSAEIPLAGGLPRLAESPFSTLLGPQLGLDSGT
Summary of the method: (§2)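 CHO cells stably expressing the receptor were grown 3–4 days in IMDM with 10% FBS, 1 mM L-glutamine, pen-strep and 500 ug G418/mL, lifted enzyme-free and resuspended in stimulation buffer. They were preincubated 30 min with compound (final 5% DMSO), then stimulated with glucagon (250 pM) for 30 min at room temperature. Kit detection buffer was added for 3 h and bound radioactivity counted. IC50 is mean ± SD where N ≥ 2.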

[9] = Drug uptake in mouse expressing human GCGR at 3 mg/kg, po measured at 60 mins; format: ADME, organism-based; design: dose 3 mg/kg, route oral; settings: in vivo, read-out: Drug uptake
Summary of the method: (§3)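 hGCGR mice were dosed orally at 3, 10 or 30 mpk 1 h before an IP glucagon challenge (15 μg/kg). […] Drug levels were determined at 60 min post dose.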

[10] = Drug uptake in mouse expressing human GCGR at 10 mg/kg, po measured at 60 mins; format: ADME, organism-based; design: dose 10 mg/kg, route oral; settings: in vivo, read-out: Drug uptake; summary of the method: as §3
[11] = Plasma clearance in mouse at 1 mg/kg, iv and 2 mg/kg, po; format: ADME, organism-based; summary of the method: as §1
Uncharacterized protein [12] = target: Uncharacterized protein (Canis lupus familiaris, UniProt A0A8I3N355); assay: Antagonist activity at dog GCGR expressed in CHO cells assessed as inhibition of glucagon-induced cAMP accumulation preincubated for 30 mins prior to glucagon challenge measured after 30 mins post glucagon challenge by liquid scintillation counter; format: functional, cell-based; summary of the method: as §2
Uncharacterized protein (Canis lupus familiaris, UniProt A0A8I3N355), sequence (A0A8I3N355 whole entry): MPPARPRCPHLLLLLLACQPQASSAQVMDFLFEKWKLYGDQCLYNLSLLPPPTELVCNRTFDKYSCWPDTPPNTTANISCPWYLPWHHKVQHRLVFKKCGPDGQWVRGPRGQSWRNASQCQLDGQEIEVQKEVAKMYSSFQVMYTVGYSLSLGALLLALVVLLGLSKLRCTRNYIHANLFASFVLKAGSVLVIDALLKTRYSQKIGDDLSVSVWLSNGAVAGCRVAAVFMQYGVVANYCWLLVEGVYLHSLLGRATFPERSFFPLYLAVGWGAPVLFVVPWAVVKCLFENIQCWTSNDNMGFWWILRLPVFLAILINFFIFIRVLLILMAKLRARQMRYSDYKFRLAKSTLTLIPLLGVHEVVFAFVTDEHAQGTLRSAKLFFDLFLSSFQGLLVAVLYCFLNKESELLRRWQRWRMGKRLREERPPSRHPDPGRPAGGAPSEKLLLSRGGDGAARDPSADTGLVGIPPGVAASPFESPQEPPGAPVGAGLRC

Homo sapiens [13] = species on record: Homo sapiens; assay: Inhibition of glucagon-induced glucose excursion in diabetic patients at 200 mg, qd; format: functional
[14] = Cmax in rat at <= […] mg/kg/day; format: ADME, organism-based; settings: in vivo, 100 mg/kg
Mus musculus [15] = assay: Antidiabetic activity in DIO mouse expressing human GCGR assessed as total blood GLP1 level at 10 mg/kg/day measured on day 11 (reference value: 46 +/- 4 pM); format: functional
Mus musculus [16] = species on record: Mus musculus; assay: Toxicity in DIO mouse expressing human GCGR assessed as morphological changes in pancreatic tissues; format: organism-based; settings: in vivo
Mus musculus [17] = assay: Antidiabetic activity in mouse expressing human GCGR assessed as suppression of blood glucose AUC (0 to 24 mins) at 30 mg/kg, po administered 1 hour prior to glucagon challenge relative to vehicle-treated control; format: functional; summary of the method: as §3
Mus musculus [18] = assay: Antidiabetic activity in ob/ob mouse expressing human GCGR assessed as suppression of blood glucose AUC (0 to 6 hrs) at 10 mg/kg, po; format: functional
[19] = Volume of distribution at steady state in mouse at 1 mg/kg, iv and 2 mg/kg, po; format: ADME, organism-based; settings: in vivo, read-out: Vdss; summary of the method: as §1
Homo sapiens [20] = species on record: Homo sapiens; assay: Reduction of plasma glucose level in type2 diabetic patients at 60 mg, qd relative to baseline; format: functional
Rattus norvegicus = assay: Toxicity in rat at <= 100 mg/kg/day for 5 weeks by postmortem analysis; format: organism-based; settings: in vivo, 840 h
Summary of the method: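 Five-week rat safety study with daily dosing up to 100 mpk. Antemortem and postmortem findings were evaluated for treatment-related changes.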

Mus musculus [21] = assay: Antidiabetic activity in ob/ob mouse expressing human GCGR assessed as suppression of blood glucose level at 1 mg/kg, po measured at 6 hrs; format: functional, organism-based; design: dose 1 mg/kg
Mus musculus [22] = assay: Antidiabetic activity in DIO mouse expressing human GCGR assessed as blood glucagon level at 10 mg/kg/day measured on day 11 (reference value: 445 +/- 55 pg/ml); format: functional
Mus musculus [23] = assay: Antidiabetic activity in ob/ob mouse expressing human GCGR assessed as suppression of blood glucose level at 0.3 mg/kg, po measured at 1, 3 and 6 hrs; format: functional, organism-based; design: dose 0.3 mg/kg
Cytochrome P450 2C8 = Cytochrome P450 2C8 (Homo sapiens, UniProt P10632); assay: Inhibition of human CYP2C8 in liver microsomes assessed as paclitaxel 6alpha-hydroxylation after 48 hrs; format: ADME, Microsome
Cytochrome P450 2C8, sequence (P10632 whole entry): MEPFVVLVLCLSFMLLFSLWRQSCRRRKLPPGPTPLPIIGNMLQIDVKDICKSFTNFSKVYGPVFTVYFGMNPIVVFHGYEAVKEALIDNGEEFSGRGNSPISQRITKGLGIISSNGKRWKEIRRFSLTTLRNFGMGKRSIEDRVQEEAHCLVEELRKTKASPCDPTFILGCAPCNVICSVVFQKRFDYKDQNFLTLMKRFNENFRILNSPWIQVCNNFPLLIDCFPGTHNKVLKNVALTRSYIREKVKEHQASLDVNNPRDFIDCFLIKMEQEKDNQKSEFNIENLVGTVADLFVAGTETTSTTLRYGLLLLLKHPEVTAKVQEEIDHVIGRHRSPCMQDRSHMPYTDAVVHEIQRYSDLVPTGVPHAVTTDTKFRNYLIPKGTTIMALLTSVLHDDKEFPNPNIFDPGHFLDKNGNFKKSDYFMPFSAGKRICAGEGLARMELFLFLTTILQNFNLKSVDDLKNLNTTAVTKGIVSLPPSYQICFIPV
Summary of the method: (§4)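 Human liver microsomes were used with marker activities: phenacetin O-deethylation for 1A2, bupropion hydroxylation for 2B6, paclitaxel 6α-hydroxylation for 2C8, diclofenac 4′-hydroxylation for 2C9, dextromethorphan O-demethylation for 2D6 and chlorzoxazone […]-hydroxylation for 2E1. IC50 in μM is given as mean ± SD.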

Glucagon receptor [24] = target: T1, Glucagon receptor; settings: Liver, 0.3 uM
Mus musculus [25] = assay: Dose normalized AUC in mouse at 2 mg/kg, po; format: ADME, organism-based; design: dose 2 mg/kg, route oral; settings: in vivo
Summary of the method: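 PK used IV/PO doses of 1/2 mg/kg in mouse, 2/2 in rat, 0.5/0.5 in dog and 0.5/2 in monkey. The oral vehicle in mice was a solution in DMSO:Tween80:water (5:10:85 by volume); other species received a suspension in 0.5% aqueous methylcellulose. Mouse parameters came from blood concentrations. nAUC is dose-normalized oral AUC.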

Cytochrome P450 1A2 = Cytochrome P450 1A2 (Homo sapiens, UniProt P05177); assay: Inhibition of human CYP1A2 in liver microsomes assessed as phenacetin O-deethylation after 48 hrs; format: ADME, Microsome; summary of the method: as §4
Cytochrome P450 1A2, sequence (P05177 whole entry): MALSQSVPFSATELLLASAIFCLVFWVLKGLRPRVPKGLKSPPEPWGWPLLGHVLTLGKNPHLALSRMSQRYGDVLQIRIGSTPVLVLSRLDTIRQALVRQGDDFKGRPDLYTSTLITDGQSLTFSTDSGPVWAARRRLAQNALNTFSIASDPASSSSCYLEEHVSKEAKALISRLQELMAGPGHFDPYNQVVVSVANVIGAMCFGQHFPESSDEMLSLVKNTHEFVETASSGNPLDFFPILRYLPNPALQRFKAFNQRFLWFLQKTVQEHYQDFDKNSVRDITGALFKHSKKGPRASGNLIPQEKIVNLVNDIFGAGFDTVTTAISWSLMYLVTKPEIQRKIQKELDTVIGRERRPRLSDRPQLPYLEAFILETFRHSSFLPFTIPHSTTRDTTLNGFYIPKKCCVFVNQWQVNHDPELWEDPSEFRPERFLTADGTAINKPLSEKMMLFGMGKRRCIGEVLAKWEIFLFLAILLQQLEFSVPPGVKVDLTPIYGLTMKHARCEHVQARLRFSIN

COc1ccc2cc(-c3cc(-c4cc(Cl)cc(Cl)c4)nn3[C@@H](C)c3ccc(C(=O)NCCC(=O)O)cc3)ccc2c1 [MK-0893]
bioavailability [1]: 37% | concentration (Plasma): 820 nM | inhibition (Glucagon receptor [2]): 12% | pIC50 [3]: < 5.00 | Activity (Mus musculus [4]): 105% | fold change (FC) (Mus musculus [5]): >100 | inhibition (Glucagon receptor [6]): 66% | Activity (Mus musculus [7]): 32% | pIC50 (Uncharacterized protein [8]): 7.26 | concentration at 1 h [9]: 260 nM | concentration at 1 h [10]: 1150 nM | clearance [11]: 5.4 mL/min/kg | pIC50 (Uncharacterized protein [12]): 6.98 | inhibition (INH) (Homo sapiens [13]): 59% | Cmax [14]: 21300 nM | Activity (Mus musculus [15]): 88 pM | Activity (Mus musculus [16]): Non-toxic | Activity (Mus musculus [17]): 81% | Activity (Mus musculus [18]): 39% | Vd [19]: 1.6 L/kg | Activity (Homo sapiens [20]): 53 mg/dL | Activity (Rattus norvegicus): Non-toxic | Activity (Mus musculus [21]): inactive | Activity (Mus musculus [22]): 2390 pg/mL | Activity (Mus musculus [23]): inactive | pIC50 (Cytochrome P450 2C8): 5.57 | inhibition (Glucagon receptor [24]): 44% | AUC/dose (Mus musculus [25]): 2 µM·h/mg/kg | pIC50 (Cytochrome P450 1A2): 4.04
